Compound activity as filed in PubChem BioAssay.
C-LANA FP: inhibitors of KSHV C-LANA binding to DNA, primary screen, biochemical, fluorescence polarization, FAM-LBS DNA, MBP-C-LANA, single point; 0.078% of 340,000 active; inhibition, % at 9 µM; Kaposi's sarcoma herpesvirus LANA C-terminal domain (residues 932-1162) DNA binding;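 active means highest replicate inhibition at or above 60% at 9 µM, even if other replicates fall short; inactive means all replicates below 60% inhibition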;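 further: 0% = neutral control wells and 100% = 4 µM acridine orange control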
DDE Tn7 FP inh: inhibitors of Tn7 peptide binding to fibrin DD(E), primary screen, biochemical, fluorescence polarization, human fibrin, Tn7 probe; inhibition, % at 8.3 µM; 0.13% of 370,000 active; FP displacement of FITC-Tn7 peptide from fibrin DD(E); 0% = median of compound wells per plate; AID 720508, 2013;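 active means inhibition above the mean of compounds falling within the control limits plus 3 SD of them, cut at about 14% in these data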;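 further: 0% = plate median of compound wells and 100% = 10 µM Aha-Tn7 peptide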
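Assay system: Fibrin-DD(E) protein isolated from polymerized human fibrin clots; read-out basis: percent inhibition; medium: Tris/NaCl/CaCl2 buffer, pH 7.8; signal: FP measurement; incubation: 10 min plus 3 h, room temperature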
Rtt109 Vps75: inhibitors of C. albicans Rtt109/Vps75 HAT, primary screen, biochemical, ThioGlo CoA-SH fluorescence, plate reader | inhibition, % at 34.9 µM | 0.16% of 330,000 active | purified Rtt109/Vps75, 4 h;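 active means inhibition of at least 50% in every replicate; inconclusive means best replicate reaches 50% inhibition but some replicates fall short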
Target sequence (Q5AAJ8 whole entry, looked up): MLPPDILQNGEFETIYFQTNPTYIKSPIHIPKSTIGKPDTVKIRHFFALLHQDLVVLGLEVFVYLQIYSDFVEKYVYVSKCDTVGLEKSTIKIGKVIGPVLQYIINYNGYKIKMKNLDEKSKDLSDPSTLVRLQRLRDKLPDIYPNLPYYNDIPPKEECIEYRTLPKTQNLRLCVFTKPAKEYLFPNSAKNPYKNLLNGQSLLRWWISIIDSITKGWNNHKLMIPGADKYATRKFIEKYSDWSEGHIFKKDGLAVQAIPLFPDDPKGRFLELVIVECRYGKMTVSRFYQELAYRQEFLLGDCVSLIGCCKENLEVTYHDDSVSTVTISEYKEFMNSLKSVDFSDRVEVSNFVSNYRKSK
Keap1-Nrf2 PPI: Keap1-Nrf2 protein-protein interaction inhibitors, primary screen, biochemical, fluorescence polarization, single point; Keap1 Kelch-Nrf2 peptide fluorescence polarization, 1536-well; AID 504523, 2011; Kelch-like ECH-associated protein 1 (Homo sapiens), Q14145; inhibition, % at 9.4 µM; 0.15% of 340,000 active; in the data active means inhibition above about 12%; inconclusive means no clear call, values can overlap the other calls; inactive means below about 7.3%;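 further: human Keap1 Kelch domain with fluorescein labeled Nrf2 9mer peptide probe; 0% = neutral control wells and 100% = peptide positive control; higher means more block of Keap1 binding to Nrf2 peptide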
Tn6 DDE FP: inhibitors of Tn6 peptide binding to fibrin DD(E), primary screen, biochemical, fluorescence polarization, human fibrin, Tn6 probe. Fibrinogen beta chain (Homo sapiens), P02675. Fibrin DD(E) TRITC-Tn6 fluorescence polarization displacement. inhibition, % at 8.3 µM. 0.21% of 370,000 active. AID 720509, 2013;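 active means inhibition above a per-campaign cutoff: mean of compounds within control limits plus 3 SD, cut at about 15% in these data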;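 further: 0% = median of all compound wells on the plate and 100% = blocking peptide control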
Active calls of the source: *; ? = inconclusive; . = not tested or not shown. Hits are enriched below; roughly 0.6% of the tested compounds scored in any of these assays.

SMILES	C-LANA FP	DDE Tn7 FP inh	Rtt109 Vps75	Keap1-Nrf2 PPI	Tn6 DDE FP
COc1ccc(C2=CC(=O)C=CC2=O)cc1	.	.	104*	.	.
Cc1ccc(C(=O)NCC(=O)OCC(=O)NC(C)C2CC3CCC2C3)cc1 (stereo unspecified)	0	0	51*	4	7
CC(C)c1nnc(NC(=O)CCC(=O)NCc2cccs2)s1	0	-1	53*	1	3
CCCC[n+]1c(C)sc2cc(OC)ccc21	0	-2	185*	-5	-1
CCOP(=O)(CC(C(C)=O)C(O)c1ccccc1)OCC (stereo unspecified)	-1	14*	0	-1	0
CCN(C(=O)COC(=O)C1CC1)c1c(N)n(Cc2ccccc2)c(=O)[nH]c1=O	0	0	-1	-3	-3
Fc1ccc(-c2cc(-c3nnc4sc(-c5ccco5)nn34)[nH]n2)cc1	.	-6	.	.	10
CCc1ccccc1N(CC(=O)N1CCCC1)S(C)(=O)=O	-1	-8	10	0	-1
COc1cc(/C=C/C(=O)O)cc(S(=O)(=O)NCc2ccco2)c1OC	-2	-9	1	6	0
Cc1nn(-c2ccc(F)cc2)c2sc(C(=O)O)cc12	0	-2	.	-1	2
C=C(C)C(=O)Nc1cccc(C2=NOC3(C2)C[C@@H](C(N)=O)N(C(=O)/C(C)=C/C)C3)c1 (stereo partly specified)	85*	0	0	-1	1
Cc1cc(Br)cn2c(Cc3cccc(Cl)c3)c(-c3cccc(Cl)c3)nc12	.	3	.	.	0
COC(=O)C1=C(C)NC(=O)NC1c1ccc2c(c1)OCO2 (stereo unspecified)	7	-1	7	-5	-10
CCc1ccc(C(=O)N2CCN(c3ccc(NC(=O)c4ccco4)cc3)CC2)cc1	1	-3	-4	6	2
COc1ccc(/C=C/C(=O)O)cc1S(=O)(=O)NCc1ccco1	0	-11	50*	-2	-8
O=C(NC(=S)NC1CCSC1=O)c1ccccc1 (stereo unspecified)	1	2	11	1	-3
Cc1cc(C)c2nc(N(CCCN(C)C)C(=O)c3ccc4c(c3)CCCC4)sc2c1	.	3	.	.	5
O=C(CSc1nc2ccccc2c(=O)[nH]1)NC1CCCCC1	.	-6	.	.	3
O=C(OCc1cn(Cc2ccccc2F)nn1)N1CCOCC1	.	-4	.	.	-7
O=C(COCc1ccccc1)N1CCC(Oc2cccnc2)CC1	.	3	.	.	3
O=C(CCN1C(=O)/C(=C/c2ccco2)SC1=S)Nc1ccc(C(=O)O)c(O)c1	88*	1	-9	-3	-1
CCC(NC(=O)CN1CCN(c2cccc(OC)c2)CC1)c1ccccc1 (stereo unspecified)	.	-2	.	.	4
COc1ccc2c(c1O)-c1ccccc1CCN(C)C2	1	4	-1	-1	4
Cc1ccc(NC(=S)N(CCCN2CCCC2)Cc2cccn2Cc2ccc(Cl)cc2)cc1C	-1	-3	62*	-2	4
COC(=O)C1CSC(C(=O)OC)N1C(=O)Nc1ccc(Cl)cc1 (stereo unspecified)	0	2	-5	0	2
SMILES	C-LANA FP	DDE Tn7 FP inh	Rtt109 Vps75	Keap1-Nrf2 PPI	Tn6 DDE FP
CCCCCCCC1CC(CSC(=N)N)OC1=O (stereo unspecified)	0	4	29	0	13
CCCCn1c(N)c(N(Cc2ccccc2OC)C(=O)c2sccc2C)c(=O)[nH]c1=O	1	0	50*	-2	2
O=C(O)CCNc1cc(N2CCN(C(=O)c3ccco3)CC2)c2noc3c2c1C(=O)c1ccccc1-3	-16	-4	13	-261	46*
CN1CCc2c(sc3c2C(=O)NC(c2ccccn2)N3)C1 (stereo unspecified)	17	12	-47	-4	28*
c1ccc(Cn2ccc3ccc(-c4ccc5ccn(Cc6ccc7ccccc7c6)c5c4)cc32)cc1	.	-3	.	.	-8
Cc1ccc(-n2c(SCc3cccc(F)c3)nnc2-c2cccc(C)c2)cc1	.	-1	.	.	-9
COC(=O)[C@]12C[C@H](CC(=O)NCc3ccc(C)o3)C(=O)N(CCc3ccc(OC)c(OC)c3)C1=C[C@H](C(C)(C)C)O[C@@H]2C	.	1	.	.	-4
O=C(NC(=S)Nc1ccccn1)c1cc(-c2ccccc2)nc2ccccc12	-2	-4	-2	1	2
O=C(C1CCOCC1)N1CCCC(N2CCN(c3cccc(C(F)(F)F)c3)CC2)C1 (stereo unspecified)	0	-3	52*	-4	2
CC(=O)c1ccc(-c2cc(C(C)=O)c3n(c2=O)CCC3)cc1	.	4	.	.	-9
O=C(Nc1ccc(F)cc1F)C1CCCN1S(=O)(=O)c1cccnc1 (stereo unspecified)	.	5	.	.	4
CN1C(=CC=C2C=C(I)C(=O)C(I)=C2)C(C)(C)c2ccccc21	2	-2	2	-2	-28
Fc1ccccc1C1CC(c2ccco2)=Nc2ccccc2S1 (stereo unspecified)	-2	-1	83*	-3	7
O=C(CCc1nc(-c2ccccc2F)no1)NCCc1ccccc1F	.	-1	.	.	1
O=C(CSc1nc2ncccc2[nH]1)NC1CCCCC1	2	3	-2	-3	-4
COc1ccc(C2NC(=O)C(C#N)=C(S)N2c2ccccc2)cc1OC (stereo unspecified)	3	-2	-6	-2	-1
O=C(CN1CCCCC1)n1c2ccccc2c2ccccc21	-1	5	56*	-2	1
CC(C(=O)NC1C=CS(=O)(=O)C1)N1C(=O)/C(=C/c2ccc(Cl)cc2)SC1=S (stereo unspecified)	0	7	139*	-2	4
CCC(C)NC(=O)C1CCN(S(=O)(=O)c2cc([N+](=O)[O-])ccc2Cl)CC1 (stereo unspecified)	-1	10	54*	-5	3
Cc1ccc(C)c(S(=O)(=O)Nc2cc(SCC(=O)O)c(O)c3ccccc23)c1	3	.	-40	61*	.
Cc1ccc(S(=O)(=O)N2OC(c3ccccc3)C[C@H]2CC=C(c2ccccc2)c2ccccc2)cc1 (stereo partly specified)	.	-2	.	.	3
O=S(=O)(c1ccc(Cl)cc1)N1CCN(c2ncccn2)CC1	3	-3	64*	0	8
CN(C)CCCN(C(=O)CCOc1ccccc1)c1nc2c(F)cccc2s1	-2	-7	98*	-133	1
CCCCNC(=O)CCC(=O)Nc1ccc2nc(N3CCOCC3)cc(C)c2c1	0	5	-23	1	-5
COc1cccc2c1Oc1ncccc1N(C(=O)CCC(=O)NCc1ccc(F)cc1)C2	0	1	51*	0	10
